Experimental data from article PMC12207910 (European journal of pharmaceutical sciences : official …, 2024).
In brackets after ≈: the same amount, converted by molar mass. Entries after “also recorded” stand apart in the source; their conditions may differ. Non-standard residues stand in square brackets, D forms with d. Residues, ends and D or L forms follow the SMILES beside them. Dip = N[C@H](C(=O)O)C(c1ccccc1)c1ccccc1

How the values were obtained:
[1] = system: C. albicans (ATCC 60193) biofilm; experiment: Antibiofilm activity, XTT assay; assay type: cell-based
Summary of the method: (§1)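 Fungal biofilms came from suspensions at 2×10^7 CFU/mL in RPMI medium grown 24 h at 35 °C, then washed twice with PBS. […] After washing, XTT with phenazine methosulfate was added for 1 h in the dark at 37 °C, and absorbance was read at 492 nm. Percentage decrease versus untreated wells; triplicate, replicated twice.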

[2] = system: MRSA (ATCC BAA-1556) biofilm; experiment: Antibiofilm activity, XTT assay; assay type: cell-based, Methicillin-resistant staphylococcus aureus
Summary of the method: (§2)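 Bacterial suspensions at 5×10^5 CFU/mL in MH broth were grown 24 h at 37 °C to form biofilms, then washed twice with PBS. […] Biofilms were rewashed, then given XTT plus phenazine methosulfate for 1 h in the dark at 37 °C, and A492 was read. Percentage decrease versus untreated wells; triplicate, run twice.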

E. coli (ATCC BAA-2452) [3] = experiment: Kill kinetics assay; assay type: cell-based, Escherichia coli
E. coli (ATCC BAA-2452) [4] = assay type: cell-based, Escherichia coli
in vitro [5] = conditions: human, cell viability
[6] = system: Pseudomonas aeruginosa (ATCC BAA-1744), imipenem resistant; conditions: Imipenem resistant strain
[7] = system: Clostridium difficile (ATCC 700057)
C. albicans (ATCC 60193) [8] = experiment: Kill kinetics assay; assay type: cell-based; conditions: after 12 h
in vitro [9] = conditions: human, cell viability; remark: listed apart in the source
[10] = system: A. fumigatus (Af-293) biofilm; experiment: Antibiofilm activity, XTT assay; assay type: cell-based, Aspergillus fumigatus
Summary of the method: as §1

in vitro [11] = conditions: human
[12] = system: Clostridium difficile (NAP1/027); conditions: Reduced susceptibility to multiple antibiotics
in vitro [13] = conditions: human, cell viability; remark: listed apart in the source
fungi = conditions: range over strains
A. fumigatus (Af-293) [14] = experiment: microbe, parasite or virus in culture; assay type: cell-based, Aspergillus fumigatus
[15] = system: human red blood cells (hRBC); experiment: Hemolytic activity; assay type: cell-based; conditions: concentration at which 50% hemolysis was observed
[16] = system: Enterococcus faecalis (ATCC 29212)
[17] = system: Staphylococcus pneumoniae (ATCC 700677), multi-drug resistant; conditions: Multi-drug resistant (Penicillin, Tetracycline, and Erythromycin)
[18] = system: E. coli (ATCC 25922) and E. coli (ATCC BAA-2452); experiment: Resistance development study, repeated exposure; assay type: cell-based; conditions: E. coli strains; 18 exposures
MRSA (ATCC BAA-1556) [19] = experiment: Kill kinetics assay; assay type: cell-based, Methicillin-resistant staphylococcus aureus
A. fumigatus (Af-293) [20] = experiment: Kill kinetics assay; assay type: cell-based, Aspergillus fumigatus; conditions: after 12 h
[21] = system: Acinetobacter baumannii (ATCC BAA1605), ciprofloxacin resistant; conditions: Ciprofloxacin resistant strain
[22] = system: E. coli (ATCC BAA-2452) biofilm; experiment: Antibiofilm activity, XTT assay; assay type: cell-based, Escherichia coli
Summary of the method: as §2

[23] = system: Enterococcus faecalis (ATCC 51575), vancomycin resistant
MRSA (ATCC BAA-1556) [24] = assay type: cell-based, Methicillin-resistant staphylococcus aureus
Gram-negative bacteria = conditions: drug-resistant Gram-negative bacteria, range over strains
in vitro [25] = conditions: human; remark: listed apart in the source
[26] = system: human skin fibroblast cell (HeKa); conditions: 24 h, 100 μg/mL
C. albicans (ATCC 60193) [27] = experiment: microbe, parasite or virus in culture; assay type: cell-based; conditions: ATCC 60193
[28] = Calcein dye leakage assay; conditions: mammalian mimic liposomes; after 100 min; concentration not given
Summary of the method: (§3)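 Calcein-loaded LUVs were used: negatively charged ones mimic bacterial membranes and zwitterionic ones mimic mammalian membranes. They were diluted in PBS to a final lipid concentration of 40 μM and mixed 1:1 with test compound at 5, 10, 20, 30 or 50 μg/mL. Fluorescence (ex 490/em 520 nm) was read every 10 min for 100 min. Leakage was expressed relative to background and Triton X-100 lysis (100%); triplicate.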

[29] = system: Escherichia coli (ATCC BAA-2452), NDM-1
[30] = Calcein dye leakage assay; conditions: bacterial mimic liposomes; for calcein dye leakage: 5 μg/mL
Summary of the method: as §3

N=C(N)NCCC[C@@H]1NC(=O)[C@H](CCCNC(=N)N)NC(=O)[C@H](CCCNC(=N)N)NC(=O)[C@H](C(c2ccccc2)c2ccccc2)NC(=O)[C@H](Cc2c[nH]c3ccccc23)NC(=O)[C@H](C(c2ccccc2)c2ccccc2)NC(=O)[C@H](CCCNC(=N)N)NC1=O [3b, c[Arg-Arg-Arg-Arg-Dip-Trp-Dip]] (cyclo(RRRR[Dip]W[Dip]))
decrease in biofilm mass ([1]; at 2× the MIC): 60–62%
decrease in biofilm mass ([1]; at MIC): 31–39%
reduction in biofilm mass ([2]; at 2× the MIC): 60–65%
reduction in biofilm mass ([2]; at MIC, vs untreated control): 40–45%
time to completely halt growth of nearly all cells (E. coli (ATCC BAA-2452) [3]; at 4× the MIC): 2 h
time to completely halt growth of nearly all cells (E. coli (ATCC BAA-2452) [3]; at MIC): 4 h
MIC NaCl (E. coli (ATCC BAA-2452) [4]; ATCC BAA-2452): 25 mg/L (≈ 19.9 µM)
MIC CaCl2 (E. coli (ATCC BAA-2452) [4]; E. coli (ATCC BAA-2452), CaCl2 2 mM): 12.5 mg/L (≈ 9.94 µM)
MIC KCl (E. coli (ATCC BAA-2452) [4]; E. coli (ATCC BAA-2452), KCl […]): 12.5 mg/L (≈ 9.94 µM)
MIC Control (E. coli (ATCC BAA-2452) [4]; E. coli (ATCC BAA-2452), MH media without salt ions or serum): 12.5 mg/L
MIC MgCl2 (E. coli (ATCC BAA-2452) [4]; E. coli (ATCC BAA-2452), MgCl2 1 mM): 12.5 mg/L (≈ 9.94 µM)
MIC NH4Cl (E. coli (ATCC BAA-2452) [4]; E. coli (ATCC BAA-2452), NH4Cl 6 mM): 12.5 mg/L (≈ 9.94 µM)
viability at 24 h, 100 μg/mL (in vitro [5]): > 70%
MIC Pseudomonas aeruginosa (ATCC BAA-1744) [6]: 12.5 mg/L (≈ 9.94 µM)
MIC Clostridium difficile (ATCC 700057) [7]: 12.5 mg/L (≈ 9.94 µM)
eradication of fungal cells (C. albicans (ATCC 60193) [8]; at 4× the MIC): near-complete eradication
eradication of fungal cells (C. albicans (ATCC 60193) [8]; at MIC): Complete eradication was not achieved
viability at 24 h, 100 μg/mL (in vitro [9]): > 70%
reduction in biofilm mass ([10]; at 2× the MIC): 49–56%
reduction in biofilm mass ([10]; at MIC): 31–36%
viability at 24 h, 50 μg/mL (in vitro [11]): 81 to 89%
viability at 24 h, 100 μg/mL (in vitro [11]): > 70%
viability at 24 h, 250 μg/mL (in vitro [11]): > 50%
MIC Clostridium difficile (NAP1/027) [12]: 6.2 mg/L (≈ 4.93 µM)
viability at 24 h, 100 μg/mL (in vitro [13]): > 70%
MIC (fungi): 3.1 to 12.5 mg/L
MIC MgCl2 (A. fumigatus (Af-293) [14]; A. fumigatus (Af-293), MgCl2 1 mM): 12.5 mg/L (≈ 9.94 µM)
MIC NaCl (A. fumigatus (Af-293) [14]; A. fumigatus (Af-293), NaCl 150 mM): 12.5 mg/L (≈ 9.94 µM)
MIC FBS (25%) (A. fumigatus (Af-293) [14]; A. fumigatus (Af-293), fetal bovine serum 25%): 12.5 mg/L (≈ 9.94 µM)
MIC CaCl2 (A. fumigatus (Af-293) [14]; Af-293): 6.2 mg/L (≈ 4.93 µM)
MIC Control (A. fumigatus (Af-293) [14]; Af-293): 6.2 mg/L (≈ 4.93 µM)
MIC KCl (A. fumigatus (Af-293) [14]; Af-293): 6.2 mg/L (≈ 4.93 µM)
MIC NH4Cl (A. fumigatus (Af-293) [14]; Af-293): 6.2 mg/L (≈ 4.93 µM)
HC50 [15]: 230 µg/mL
MIC Enterococcus faecalis (ATCC 29212) [16]: 12.5 mg/L (≈ 9.94 µM)
MIC Staphylococcus pneumoniae (ATCC 700677) [17]: 12.5 mg/L (≈ 9.94 µM)
change in MIC after repeated exposure (resistance development) [18]: no signs of resistance development; also recorded: negligible changes in the MIC values
time to virtually eliminate all bacterial cells (MRSA (ATCC BAA-1556) [19]; at 4× the MIC): 1 to 2 h
time to virtually eliminate all bacterial cells (MRSA (ATCC BAA-1556) [19]; at MIC): 3 to 4 h
eradication of fungal cells (A. fumigatus (Af-293) [20]; at 4× the MIC): near-complete eradication
eradication of fungal cells (A. fumigatus (Af-293) [20]; at MIC): Complete eradication was not achieved
MIC Acinetobacter baumannii (ATCC BAA1605) [21]: 12.5 mg/L (≈ 9.94 µM)
reduction in biofilm mass ([22]; at 2× the MIC): 60–65%
reduction in biofilm mass ([22]; at MIC): 40–45%
MIC Enterococcus faecalis (ATCC 51575) [23]: 12.5 mg/L (≈ 9.94 µM)
MIC CaCl2 (MRSA (ATCC BAA-1556) [24]): 1.5 mg/L (≈ 1.19 µM)
MIC Control (MRSA (ATCC BAA-1556) [24]): 1.5 mg/L (≈ 1.19 µM)
MIC KCl (MRSA (ATCC BAA-1556) [24]): 3.1 mg/L (≈ 2.47 µM)
MIC MgCl2 (MRSA (ATCC BAA-1556) [24]): 3.1 mg/L (≈ 2.47 µM)
MIC NH4Cl (MRSA (ATCC BAA-1556) [24]): 1.5 mg/L (≈ 1.19 µM)
MIC NaCl (MRSA (ATCC BAA-1556) [24]): 3.1 mg/L (≈ 2.47 µM)
MIC (Gram-negative bacteria): 12.5 to 25 mg/L
remaining at 0.5 h, 75 μM (in vitro [25]; human plasma): ~82.4%
remaining at 12 h, 75 μM (in vitro [25]; human plasma): ~52.3%
remaining at 24 h, 75 μM (in vitro [25]; human plasma): ~44.9%
half-life at 75 μM (in vitro [25]; plasma): 13 h
cell viability [26]: > 60%
MIC CaCl2 (C. albicans (ATCC 60193) [27]): 6.2 mg/L (≈ 4.93 µM)
MIC Control (C. albicans (ATCC 60193) [27]): 3.1 mg/L (≈ 2.47 µM)
MIC KCl (C. albicans (ATCC 60193) [27]): 3.1 mg/L (≈ 2.47 µM)
MIC MgCl2 (C. albicans (ATCC 60193) [27]): 3.1 mg/L (≈ 2.47 µM)
MIC NH4Cl (C. albicans (ATCC 60193) [27]): 6.2 mg/L (≈ 4.93 µM)
MIC NaCl (C. albicans (ATCC 60193) [27]): 3.1 mg/L (≈ 2.47 µM)
calcein dye leakage [28]: 14.11%
MIC Escherichia coli (ATCC BAA-2452) [29]: 12.5 mg/L (≈ 9.94 µM)
calcein dye leakage ([30]; 40 min): approximately 20%
calcein dye leakage ([30]; 60 min): ~60%
incubation time to 100% dye leakage ([30]; 50 μg/mL): 60 min
